# What was measured:
# [1] = test system: Heligmosomoides polygyrus; experiment: Mouse oral clearance was measured against Nematospiroides dubius; type: functional; set-up: concentration or dose not given beside the values
# In short: (§1)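 Mice experimentally infected with N. dubius (nematode) or H. nana (tapeworm) received the compound in the diet at 0.2%. Read-out is percent clearance of worms after oral dosing.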
# Rodentolepis nana = experiment: Mouse oral clearance was measured against Hymenolepiasis nana.; type: functional; set-up: concentration or dose not given beside the values; in short: as §1
# Ovis aries [2] = experiment: Percent reduction in nematode fecal egg count was measured in sheep following 50 mg/kg p.o.; type: functional; settings: route oral
# [3] = test system: Heligmosomoides polygyrus; experiment: Titration of anthelmintic activity against Nematospiroides dubius in mice at 0.025 concentration of diet.; type: ADME, organism-based; settings: in vivo, po
# In short: (§2)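 Titration in mice experimentally infected with N. dubius, with the compound mixed into the diet at a series of levels. Read-out is nematode clearance.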
# [4] = test system: Heligmosomoides polygyrus; experiment: Titration of anthelmintic activity against Nematospiroides dubius in mice at 0.0125 concentration of diet.; type: ADME, organism-based; settings: in vivo, po; in short: as §2
# [5] = test system: Heligmosomoides polygyrus; experiment: Titration of anthelmintic activity against Nematospiroides dubius in mice at 0.1 concentration of diet.; type: ADME, organism-based; settings: in vivo, po; in short: as §2
# [6] = test system: Heligmosomoides polygyrus; experiment: Titration of anthelmintic activity against Nematospiroides dubius in mice at 0.2 concentration of diet.; type: ADME, organism-based; settings: in vivo, po; in short: as §2
# [7] = test system: Heligmosomoides polygyrus; experiment: Titration of anthelmintic activity against Nematospiroides dubius in mice at 0.05 concentration of diet.; type: ADME, organism-based; settings: in vivo, po; in short: as §2
# Ovis aries [8] = experiment: Percent reduction in fecal egg count was measured in sheep dosed at 25 mg/kg.; type: functional
# Ovis aries [9] = experiment: Percent reduction in fecal egg count was measured in sheep dosed at 58 mg/kg.; type: functional
# Ovis aries [10] = experiment: Percent reduction in fecal egg count was measured in sheep dosed at 50 mg/kg.; type: ADME, organism-based; set-up: dose 50 mg/kg; settings: in vivo
# Ovis aries [11] = experiment: Percent reduction in fecal egg count was measured in sheep dosed at 100 mg/kg.; type: functional
# Ovis aries [12] = experiment: Percent reduction in fecal egg count was measured in sheep dosed at 44 mg/kg.; type: functional
Compound,Activity [1] [%],Activity (Rodentolepis nana) [%],Reduction (Ovis aries [2]) [%],also measured
S=C=Nc1ccc2oc(-c3ccc(CN4CCOCC4)o3)nc2c1,0,0,,
CN1CCN(c2ccc(-c3nc4cc(N=C=S)ccc4o3)cn2)CC1,0,0,0,
S=C=Nc1ccc2sc(-c3cccnc3)nc2c1,58,0,,
S=C=Nc1ccc2nc(-c3ccccn3)sc2c1,0,75,65,
c1ccc2[nH]c(-c3cscn3)nc2c1 [THIABENDAZOLE],,,,Activity [3]: 47%; Activity [4]: 40%; Activity [5]: 89%; Activity [6]: 96%
Cn1cccc1-c1nc2cc(N=C=S)ccc2o1,100,25,34,Activity [3]: 25%; Activity [4]: 0%; Activity [5]: 81%; Activity [6]: 100%; Activity [7]: 45%
S=C=Nc1ccc2[nH]c(-c3ccccn3)nc2c1,0,100,100,
Cc1cc2oc(-c3cccnc3)nc2cc1N=C=S,99,0,,Reduction (Ovis aries [8]): 0%
S=C=Nc1ccc2nc(-c3cccs3)oc2c1,0,0,,
CCN(CC)Cc1ccc(-c2nc3cc(N=C=S)ccc3o2)s1.Cl,0,0,,
S=C=Nc1ccc2sc(-c3ccccn3)nc2c1,20,50,,Reduction (Ovis aries [9]): 36%
S=C=Nc1ccc2nc(-c3ccccn3)oc2c1.S=C=Nc1ccc2oc(-c3ccccn3)nc2c1,0,50,35,
S=C=Nc1ccnc(-c2nc3ccccc3o2)c1,0,0,10,
S=C=Nc1ccc2oc(-c3ccc(Cl)nc3)nc2c1,0,0,97,
S=C=Nc1ccc2oc(-c3ccccc3)nc2c1,60,0,57,
S=C=Nc1ccc2oc(-c3cccnc3)nc2c1,,,,Reduction (Ovis aries [10]): 69%
S=C=Nc1cc(Cl)c2oc(-c3cccs3)nc2c1,0,0,,
S=C=Nc1ccc2oc(-c3cccs3)nc2c1,98,0,,
COc1cc2sc(-c3cccnc3)nc2cc1N=C=S,5,0,40,
CN1CCN(Cc2ccc(-c3nc4cc(N=C=S)ccc4o3)s2)CC1,0,0,,

Compound,Activity [1] [%],Activity (Rodentolepis nana) [%],Reduction (Ovis aries [2]) [%],also measured
S=C=Nc1ccc2nc(-c3cccnc3)sc2c1.S=C=Nc1ccc2sc(-c3cccnc3)nc2c1,99,100,99,
Cn1cccc1-c1nc2cc(N=C=S)cc(Cl)c2o1,0,0,,
S=C=Nc1ccc2nc(-c3cccnc3)oc2c1,46,0,78,
Cc1ccc(-c2nc3cc(N=C=S)ccc3o2)o1,100,66,,Reduction (Ovis aries [11]): 97%
Cc1cc2nc(-c3cccnc3)oc2cc1N=C=S,0,0,,Reduction (Ovis aries [12]): 99%
Cc1cc2oc(-c3ccccn3)nc2cc1N=C=S,0,0,90,
S=C=Nc1ccc2oc(-c3sccc3CN3CCOCC3)nc2c1,0,0,,
S=C=Nc1cc(Cl)c2oc(-c3cccnc3)nc2c1,0,0,0,
Cc1ccc(-c2nc3cc(N=C=S)ccc3o2)s1,0,33,,
CN(C)c1ccc(-c2nc3cc(N=C=S)ccc3o2)cn1.CN(C)c1ccc(-c2nc3ccc(N=C=S)cc3o2)cn1,0,0,,
S=C=Nc1ccc2sc(-c3cccs3)nc2c1,61,0,57,
S=C=Nc1cc(Cl)c2oc(-c3ccc(Cl)nc3)nc2c1,0,0,,
S=C=Nc1ccc2nc(-c3cccnc3)oc2c1.S=C=Nc1ccc2oc(-c3cccnc3)nc2c1,,,,Reduction (Ovis aries [8]): 94%
S=C=Nc1ccc2oc(-c3ccco3)nc2c1,100,0,,Activity [3]: 0%; Activity [4]: 0%; Activity [5]: 88%; Activity [6]: 100%; Activity [7]: 39%; Reduction (Ovis aries [11]): 97%
S=C=Nc1ccc2oc(-c3ccc(CN4CCOCC4)s3)nc2c1,0,66,,
S=C=Nc1ccc2oc(-c3ccncc3)nc2c1,0,0,40,
S=C=Nc1ccc2nc(-c3ccc(N4CCOCC4)nc3)oc2c1.S=C=Nc1ccc2oc(-c3ccc(N4CCOCC4)nc3)nc2c1,0,0,27,
Cc1ccsc1-c1nc2cc(N=C=S)ccc2o1,78,0,,
S=C=Nc1ccc2nc(-c3cnccn3)oc2c1.S=C=Nc1ccc2oc(-c3cnccn3)nc2c1,0,,93,

# Reference: ChEMBL document CHEMBL1122116, “Antiparasitic agents. 5. Synthesis and anthelmintic activities of novel 2-heteroaromatic-substituted isothiocyanatobenzoxazoles and benzothiazoles” (J Med Chem, 1982)
